This note sets out measurements from article PMC2814311 (Journal of biological inorganic chemistry : JBIC : a …, 2009).

Data set [1] in a line: Caco-2 permeability assay. It counts as in vitro ADME. The following applies: human; for efflux ratio at 2 h, 50 μmol/L: Caco-2, pH 7.4; for Papp at 2 h, 50 μmol/L: 2 hrs at 37°C. A digest of the protocol: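 Caco-2 cells were grown in MEM with 20% FBS at 37 °C and 5% CO2. They were seeded on transwell inserts at 0.165×10^5 cells/insert and cultured 21 days in 10% FBS MEM, with monolayer integrity checked by TEER. Monolayers were washed in HBSS/HEPES (10 mM, pH 7.4). Test compound (50 μmol/L) was added apically or basolaterally and incubated 2 h at 37 °C. The receiver side was quantified by UPLC/MS. Papp = dQ/dt×1/AC0, and efflux ratio = B→A/A→B.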

Data set [2] is described as follows: Parallel artificial membrane permeability assay. It counts as in vitro ADME. Conditions: PAMPA. A digest of the protocol: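 Test compound was supplied as a 10 mM DMSO stock and diluted 200-fold in pH 7.4 buffer. It was placed in the donor wells under an artificial lipid membrane filter plate holding pH 7.4 acceptor sink buffer. Plates were incubated 0.5 h at room temperature, with each well magnetically stirred. Donor and acceptor concentrations were measured by UV plate spectrometry in an automated workflow.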

Data set [3] concerns MCF10dcis.com (DCIS) cells. In words: Copper accumulation in breast cancer cells measured by ICP-OES. It counts as cell-based, human. The following applies: for difference in ability to accumulate cellular copper versus inactive analogs: 10 μM CuCl2 mixtures, 1 h (8-OHQ vs 2, 3) or 8 hrs (CQ vs 5, 6); for increase of intracellular copper level: compound-copper mixture.
Data set [4] relates to breast cancer DCIS cells. In words: Cell proliferation assay. The format is cell-based, human. Conditions: for toxicity of compound alone: DCIS cells, compound without copper, 24 h, MTT. A digest of the protocol: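 DCIS human breast cancer cells were kept in DMEM/F12 with 5% horse serum, bicarbonate, 10 mM HEPES and antibiotics at 37 °C, 5% CO2. They were grown to 70–80% confluency, then given test compound alone or premixed with CuCl2 at various concentrations for 24 h at 37 °C. Medium was removed before the MTT read-out. Viability is expressed as percent of DMSO-treated cells (mean±SD, n=4).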

Data set [5] is described as follows: Cu-ligand binding by UV-vis titration. The following applies: UV-vis titration with CuCl2 in methanol; 0.1 mM compound. It counts as physicochemical.
The mark [6] stands for this setting: Caco-2, pH 7.4, CaCo2 Papp A/B, apical to basolateral.
[7] abbreviates: Caco-2, pH 7.4, Caco2 Papp B/A, basolateral to apical.

For `Oc1cccc2cccnc12` [Compound 1, 8-hydroxyquinoline, reference compound], the efflux ratio at 2 h, 50 μmol/L in data set [1] stood at 0.8. The Papp at 2 h, 50 μmol/L in data set [1] (setting [6]) came out at 38 ± 14.8 ×10⁻⁶ cm/s; in data set [1] (setting [7]), 29 ± 1.1 ×10⁻⁶ cm/s. The Papp at 0.5 hr, 50 µM in data set [2] stood at 21.3 ± 1.6 ×10⁻⁶ cm/s. Besides, the “difference in ability to accumulate cellular copper versus inactive analogs” value in data set [3] was “at least 100 fold”. The “increase of intracellular copper level” value in data set [3] is 135 fold. The results for the “toxicity of compound alone” value in data set [4] and in data set [4] (listed as 8-OHQ) were “some toxicity” and “much less or no toxicity”, respectively. The “formation of copper complex” value in data set [5] is “bind to copper and form complexes”.

`COc1cccc2cccnc12` [Compound 2, 8-methoxyquinoline]: the efflux ratio at 2 h, 50 μmol/L in data set [1] amounted to 0.6. The Papp at 2 h, 50 μmol/L in data set [1] (setting [6]) stood at 48.3 ± 2.6 ×10⁻⁶ cm/s; in data set [1] (setting [7]), 29.9 ± 0.7 ×10⁻⁶ cm/s. In data set [2], this compound gave a Papp at 0.5 hr, 50 µM of 68.2 ± 10.9 ×10⁻⁶ cm/s. The “increase of intracellular copper level” value in data set [3] was “did not change the accumulation of intracellular copper”. In addition, the “formation of copper complex” value in data set [5] was “could not form complexes with copper”.

In the case of `CCOc1cccc2cccnc12` [Compound 3, 8-ethoxyquinoline], the efflux ratio at 2 h, 50 μmol/L in data set [1] came out at 0.5. The Papp at 2 h, 50 μmol/L stood at 20.7 ± 14.6 ×10⁻⁶ cm/s in data set [1] (setting [6]) and 9.4 ± 2.5 ×10⁻⁶ cm/s in data set [1] (setting [7]). The same compound came in with a Papp at 0.5 hr, 50 µM in data set [2] of 72.6 ± 24.8 ×10⁻⁶ cm/s. Further, the “increase of intracellular copper level” value in data set [3] is reported as “did not change the accumulation of intracellular copper”. For the same compound, in data set [5], the “formation of copper complex” value was “could not form complexes with copper”.

Consider `Oc1c(I)cc(Cl)c2cccnc12` [Compound 4, 5-chloro-7-iodo-8-hydroxyquinoline, reference compound], for which the efflux ratio at 2 h, 50 μmol/L in data set [1] came out at 0.7. Moreover, the Papp at 2 h, 50 μmol/L was found to be 47.3 ± 6.1 ×10⁻⁶ cm/s in data set [1] (setting [6]) and 31.5 ± 2.2 ×10⁻⁶ cm/s in data set [1] (setting [7]). Further, in data set [2], the Papp at 0.5 hr, 50 µM was 33.4 ± 3.1 ×10⁻⁶ cm/s. Also, the “difference in ability to accumulate cellular copper versus inactive analogs” value in data set [3] is on record as 40–50 fold. The “toxicity of compound alone” value in data set [4] was “some toxicity”; in data set [4] (listed as CQ) it was “much less or no toxicity”. Also, in data set [5], the “formation of copper complex” value was “bind to copper and form complexes”.

`COc1c(I)cc(Cl)c2cccnc12` [Compound 5, 5-chloro-7-iodo-8-methoxyquinoline]: in data set [1], the efflux ratio at 2 h, 50 μmol/L worked out at 0.6. The Papp at 2 h, 50 μmol/L came to 21.5 ± 3.1 ×10⁻⁶ cm/s in data set [1] (setting [6]) and 12.5 ± 1.6 ×10⁻⁶ cm/s in data set [1] (setting [7]). In addition, the Papp at 0.5 hr, 50 µM in data set [2] was 77.9 ± 5.4 ×10⁻⁶ cm/s. Moreover, in data set [3], the “increase of intracellular copper level” value is listed as “did not change the accumulation of intracellular copper”. In addition, the “formation of copper complex” value in data set [5] is recorded as “could not form complexes with copper”.

With `COc1ccc(Cl)c2cccnc12` [Compound 6, 5-chloro-8-methoxyquinoline], in data set [1], the efflux ratio at 2 h, 50 μmol/L came out at 0.7. The Papp at 2 h, 50 μmol/L in data set [1] (setting [6]) was determined as 60.4 ± 2.4 ×10⁻⁶ cm/s; in data set [1] (setting [7]), 41.3 ± 2.7 ×10⁻⁶ cm/s. In data set [2], this compound displayed a Papp at 0.5 hr, 50 µM of 30.8 ± 4.9 ×10⁻⁶ cm/s. For the same compound, in data set [3], the “increase of intracellular copper level” value is “did not change the accumulation of intracellular copper”. For the same compound, the “formation of copper complex” value in data set [5] was “could not form complexes with copper”.

Turning to `[Cu+2].[O-]c1cccc2cccnc12.[O-]c1cccc2cccnc12` [Cu [8-OHQ]2], in data set [4] (unpublished work of the authors), the “anti-proliferative effect of synthesized copper complex” value is “comparable to their copper mixtures”.
